Source: ChEMBL document CHEMBL2407080, “Synthesis and antifungal activities of cyclic octa-lipopeptide burkholdine analogues” (2013)
Values after ≈ are worked out from the molar mass of the structure shown.

Assays:
Format in all cases: functional
[1] = Antifungal activity against Candida viswanathii NBRC10321 after 24 hrs by two-fold serial dilution method
Summary of the method: (§1)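 Broth twofold serial dilution MIC. Organisms were pre-grown 2 days in YPD broth, and the assay was run in YPD. Compound started at […] in medium with 0.1% DMSO, then serially diluted twofold. Each well was inoculated with about 5.0 × 10³ cells and incubated 24 h at 30 °C. MIC is the lowest concentration with no visible growth.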

Aspergillus oryzae = experiment: Antifungal activity against Aspergillus oryzae 1-Murasaki-1 after 24 hrs by two-fold serial dilution method; conditions: 1-Murasaki-1, 24 h; summary of the method: as §1
Saccharomyces cerevisiae = experiment: Antifungal activity against Saccharomyces cerevisiae X2180-1A after 24 hrs by two-fold serial dilution method; summary of the method: as §1

Structure (SMILES) | MIC [1] [µg/mL] | MIC (Aspergillus oryzae) [µg/mL] | MIC (Saccharomyces cerevisiae) [µg/mL]
NC(=O)C[C@@H]1NC(=O)CNC(=O)[C@@H](CC(N)=O)NC(=O)[C@H](Cc2ccc(O)cc2)NC(=O)[C@@H](CO)NC(=O)CCNC(=O)[C@H](CC(N)=O)NC(=O)[C@H](CO)NC1=O | > 800 | > 800 | 800 (≈ 990 µM)
NC(=O)C[C@@H]1NC(=O)CNC(=O)[C@H](CC(N)=O)NC(=O)[C@H](Cc2ccc(O)cc2)NC(=O)[C@H](CO)NC(=O)CCNC(=O)[C@H](CC(N)=O)NC(=O)[C@H](CO)NC1=O | 800 (≈ 990 µM) | > 800 | > 800
CCCCCCCCCCCCNC(=O)[C@H]1CC(=O)N[C@H](CO)C(=O)N[C@@H](Cc2ccc(O)cc2)C(=O)N[C@H](CC(N)=O)C(=O)NCC(=O)N[C@@H](CC(N)=O)C(=O)N[C@@H](CO)C(=O)N[C@@H](CC(N)=O)C(=O)N1 | > 800 | 400 (≈ 392 µM) | 400 (≈ 392 µM)
CCCCCCCCCCCCNC(=O)[C@@H]1CC(=O)N[C@@H](CO)C(=O)N[C@H](Cc2ccc(O)cc2)C(=O)N[C@@H](CC(N)=O)C(=O)NCC(=O)N[C@@H](CC(N)=O)C(=O)N[C@@H](CO)C(=O)N[C@@H](CC(N)=O)C(=O)N1 | 800 (≈ 785 µM) | 400 (≈ 392 µM) | > 800
CCCCCCCCCCCCNC(=O)[C@@H]1CC(=O)N[C@H](CO)C(=O)N[C@@H](Cc2ccc(O)cc2)C(=O)N[C@H](CC(N)=O)C(=O)NCC(=O)N[C@@H](CC(N)=O)C(=O)N[C@@H](CO)C(=O)N[C@@H](CC(N)=O)C(=O)N1 | 400 (≈ 392 µM) | 100 (≈ 98.1 µM) | 50 (≈ 49.1 µM)
CCCCCCCCCCCCNC(=O)[C@@H]1CC(=O)N[C@H](CO)C(=O)N[C@H](Cc2ccc(O)cc2)C(=O)N[C@H](CC(N)=O)C(=O)NCC(=O)N[C@@H](CC(N)=O)C(=O)N[C@@H](CO)C(=O)N[C@@H](CC(N)=O)C(=O)N1 | 800 (≈ 785 µM) | 50 (≈ 49.1 µM) | 25 (≈ 24.5 µM)
NC(=O)C[C@@H]1NC(=O)CNC(=O)[C@@H](CC(N)=O)NC(=O)[C@@H](Cc2ccc(O)cc2)NC(=O)[C@@H](CO)NC(=O)CCNC(=O)[C@H](CC(N)=O)NC(=O)[C@H](CO)NC1=O | > 800 | 800 (≈ 990 µM) | 800 (≈ 990 µM)
CCCCCCCCCCCCNC(=O)[C@@H]1CC(=O)N[C@@H](CO)C(=O)N[C@@H](Cc2ccc(O)cc2)C(=O)N[C@H](CC(N)=O)C(=O)NCC(=O)N[C@@H](CC(N)=O)C(=O)N[C@@H](CO)C(=O)N[C@@H](CC(N)=O)C(=O)N1 | 800 (≈ 785 µM) | 400 (≈ 392 µM) | > 800
CCCCCCCCCCC[C@H](O)[C@H](O)[C@H](O)C[C@H]1CC(=O)N[C@@H](CO)C(=O)N[C@H]([C@H](O)c2ccc(O)cc2)C(=O)N[C@H](CC(N)=O)C(=O)NCC(=O)N[C@@H](CC(N)=O)C(=O)N[C@@H](CO)C(=O)N[C@@H]([C@H](O)C(N)=O)C(=O)N1 |  |  | 1.6 (≈ 1.46 µM)
C[C@@H]1[C@H](O)[C@@H](C)/C=C/C=C/C=C/C=C/C=C/C=C/C=C/[C@H](O[C@@H]2O[C@H](C)[C@@H](O)[C@H](N)[C@@H]2O)C[C@@H]2O[C@](O)(C[C@@H](O)C[C@@H](O)[C@H](O)CC[C@@H](O)C[C@@H](O)CC(=O)O[C@H]1C)C[C@H](O)[C@H]2C(=O)O [AMPHOTERICIN B] |  |  | 0.8 (≈ 0.866 µM)
CCCCCCCCCCCCNC(=O)[C@H]1CC(=O)N[C@@H](CO)C(=O)N[C@@H](Cc2ccc(O)cc2)C(=O)N[C@@H](CC(N)=O)C(=O)NCC(=O)N[C@@H](CC(N)=O)C(=O)N[C@@H](CO)C(=O)N[C@@H](CC(N)=O)C(=O)N1 | > 800 | > 800 | 200 (≈ 196 µM)

The remaining lines, values ahead:

MIC [1] [µg/mL] | MIC (Aspergillus oryzae) [µg/mL] | MIC (Saccharomyces cerevisiae) [µg/mL] | Structure (SMILES)
> 800 | 800 (≈ 785 µM) | 800 (≈ 785 µM) | CCCCCCCCCCCCNC(=O)[C@H]1CC(=O)N[C@H](CO)C(=O)N[C@H](Cc2ccc(O)cc2)C(=O)N[C@@H](CC(N)=O)C(=O)NCC(=O)N[C@@H](CC(N)=O)C(=O)N[C@@H](CO)C(=O)N[C@@H](CC(N)=O)C(=O)N1
> 800 | > 800 | 800 (≈ 785 µM) | CCCCCCCCCCCCNC(=O)[C@H]1CC(=O)N[C@@H](CO)C(=O)N[C@H](Cc2ccc(O)cc2)C(=O)N[C@@H](CC(N)=O)C(=O)NCC(=O)N[C@@H](CC(N)=O)C(=O)N[C@@H](CO)C(=O)N[C@@H](CC(N)=O)C(=O)N1
> 800 | 800 (≈ 785 µM) | > 800 | CCCCCCCCCCCCNC(=O)[C@@H]1CC(=O)N[C@H](CO)C(=O)N[C@H](Cc2ccc(O)cc2)C(=O)N[C@@H](CC(N)=O)C(=O)NCC(=O)N[C@@H](CC(N)=O)C(=O)N[C@@H](CO)C(=O)N[C@@H](CC(N)=O)C(=O)N1
> 800 | 100 (≈ 98.1 µM) | 50 (≈ 49.1 µM) | CCCCCCCCCCCCNC(=O)[C@H]1CC(=O)N[C@@H](CO)C(=O)N[C@H](Cc2ccc(O)cc2)C(=O)N[C@H](CC(N)=O)C(=O)NCC(=O)N[C@@H](CC(N)=O)C(=O)N[C@@H](CO)C(=O)N[C@@H](CC(N)=O)C(=O)N1
> 800 | 400 (≈ 392 µM) | 800 (≈ 785 µM) | CCCCCCCCCCCCNC(=O)[C@@H]1CC(=O)N[C@@H](CO)C(=O)N[C@H](Cc2ccc(O)cc2)C(=O)N[C@H](CC(N)=O)C(=O)NCC(=O)N[C@@H](CC(N)=O)C(=O)N[C@@H](CO)C(=O)N[C@@H](CC(N)=O)C(=O)N1
> 800 | 800 (≈ 785 µM) | 400 (≈ 392 µM) | CCCCCCCCCCCCNC(=O)[C@H]1CC(=O)N[C@H](CO)C(=O)N[C@H](Cc2ccc(O)cc2)C(=O)N[C@H](CC(N)=O)C(=O)NCC(=O)N[C@@H](CC(N)=O)C(=O)N[C@@H](CO)C(=O)N[C@@H](CC(N)=O)C(=O)N1
> 800 | > 800 | 400 (≈ 392 µM) | CCCCCCCCCCCCNC(=O)[C@@H]1CC(=O)N[C@H](CO)C(=O)N[C@@H](Cc2ccc(O)cc2)C(=O)N[C@@H](CC(N)=O)C(=O)NCC(=O)N[C@@H](CC(N)=O)C(=O)N[C@@H](CO)C(=O)N[C@@H](CC(N)=O)C(=O)N1
> 800 | > 800 | 400 (≈ 392 µM) | CCCCCCCCCCCCNC(=O)[C@H]1CC(=O)N[C@H](CO)C(=O)N[C@@H](Cc2ccc(O)cc2)C(=O)N[C@@H](CC(N)=O)C(=O)NCC(=O)N[C@@H](CC(N)=O)C(=O)N[C@@H](CO)C(=O)N[C@@H](CC(N)=O)C(=O)N1
> 800 | 200 (≈ 196 µM) | 800 (≈ 785 µM) | CCCCCCCCCCCCNC(=O)[C@@H]1CC(=O)N[C@@H](CO)C(=O)N[C@@H](Cc2ccc(O)cc2)C(=O)N[C@@H](CC(N)=O)C(=O)NCC(=O)N[C@@H](CC(N)=O)C(=O)N[C@@H](CO)C(=O)N[C@@H](CC(N)=O)C(=O)N1
> 800 | 800 (≈ 785 µM) | 800 (≈ 785 µM) | CCCCCCCCCCCCNC(=O)[C@H]1CC(=O)N[C@@H](CO)C(=O)N[C@@H](Cc2ccc(O)cc2)C(=O)N[C@H](CC(N)=O)C(=O)NCC(=O)N[C@@H](CC(N)=O)C(=O)N[C@@H](CO)C(=O)N[C@@H](CC(N)=O)C(=O)N1
